Assays:
Type in all cases: functional
Malme-3M = assay: Cytotoxicity against human MALME-3M cells assessed as cell growth at 10^-5 M after 48 hrs by SRB assay; conditions: read-out: Activity
Method in brief: (§1)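 NCI 60-cell-line one-dose primary screen: cells inoculated and preincubated 24–48 h, then test agent added at a single 10^-5 M concentration for a further 48 h. Endpoint is sulforhodamine B protein staining read spectrophotometrically. Reported as percent growth relative to untreated control cells.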

MDA-MB-435 = assay: Cytotoxicity against human MDA-MB-435 cells assessed as cell growth at 10^-5 M after 48 hrs by SRB assay; conditions: MDA-MB-435, 48 h, read-out: Activity; method in brief: as §1
MCF7 = assay: Cytotoxicity against human MCF7 cells assessed as cell growth at 10^-5 M after 48 hrs by SRB assay; conditions: MCF7, 48 h, read-out: Activity; method in brief: as §1
Staphylococcus aureus [1] = assay: Antibacterial activity against Staphylococcus aureus assessed as zone of inhibition at 0.1 mg/mL after 24 hrs by stiff-plate agar-diffusion method; conditions: read-out: DIZ
UO-31 = assay: Cytotoxicity against human UO31 cells assessed as cell growth at 10^-5 M after 48 hrs by SRB assay; conditions: UO-31, 48 h, read-out: Activity
Method in brief: (§2)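 NCI human tumor cell line panel from nine cancer types. Each line was inoculated and preincubated 24–48 h, then exposed to a single concentration (10^-5 M) for 48 h. Growth was read by sulforhodamine B protein staining, measured spectrophotometrically. Value reported as percent growth of treated cells relative to untreated controls.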

CCRF-CEM = assay: Growth inhibition of human CCRF-CEM cells after 48 hrs by SRB assay
Method in brief: (§3)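 NCI panel of about 60 human tumor lines, 48 h continuous exposure at five 10-fold dilutions from 10^-4 to 10^-8 M. SRB protein staining was read as absorbance at time zero, in untreated controls and at each concentration. GI50 is the concentration giving 50% lower net protein increase than controls. TGI is where Ti = Tz, and LC50 is 50% protein loss versus start.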

T47D [2] = assay: Growth inhibition of human T47D cells after 48 hrs by SRB assay
Method in brief: (§4)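 NCI 60-cell-line human tumor panel. Cells were inoculated and preincubated for 24–48 h, then exposed continuously to compound for 48 h. Primary screen used a single 10^-5 M concentration. Growth was measured by sulforhodamine B protein staining, read spectrophotometrically, and reported as percent growth versus untreated controls. Selected compounds were also run at five 10-fold dilutions (10^-4 to 10^-8 M) to derive GI50 from time-zero-corrected absorbances.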

NCI-H322M = assay: Cytotoxicity against human NCI-H322M cells assessed as cell growth at 10^-5 M after 48 hrs by SRB assay; conditions: read-out: Activity; method in brief: as §2
CAKI-1 [3] = assay: Growth inhibition of human Caki1 cells after 48 hrs by SRB assay; conditions: CAKI-1, 48 h; method in brief: as §3
NCI-H522 = assay: Cytotoxicity against human NCI-H522 cells assessed as cell growth at 10^-5 M after 48 hrs by SRB assay; conditions: NCI-H522, 48 h, read-out: Activity; method in brief: as §2
[4] = Growth inhibition of human Hs 578T cells after 48 hrs by SRB assay; method in brief: as §3
Aspergillus niger [5] = assay: Antifungal activity against Aspergillus niger assessed as zone of inhibition at 0.1 mg/mL after 48 to 72 hrs by stiff-plate agar-diffusion method; conditions: read-out: DIZ
DU-145 = assay: Growth inhibition of human DU145 cells after 48 hrs by SRB assay; conditions: DU-145, 48 h; method in brief: as §3
OVCAR-8 = assay: Cytotoxicity against human OVCAR8 cells assessed as cell growth at 10^-5 M after 48 hrs by SRB assay; conditions: OVCAR-8, 48 h, read-out: Activity; method in brief: as §2
CAKI-1 [6] = assay: Cytotoxicity against human Caki1 cells assessed as cell growth at 10^-5 M after 48 hrs by SRB assay; conditions: CAKI-1, 48 h, read-out: Activity; method in brief: as §1
LOX IMVI = assay: Cytotoxicity against human LOXIMVI cells assessed as cell growth at 10^-5 M after 48 hrs by SRB assay; conditions: read-out: Activity; method in brief: as §1
SF-295 [7] = assay: Growth inhibition of human SF295 cells after 48 hrs by SRB assay; conditions: SF-295, 48 h; method in brief: as §4
[8] = system: Photobacterium leiognathi; assay: Antibacterial activity against Photobacterium leiognathi Sh1 assessed as inhibition of bacterial luminescence at 0.1 mg/mL after 10 mins by bioluminometry-based acute action test; design: scale not given: the % may be the effect or the level left
Method in brief: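 Marine P. leiognathi Sh1 (Azov Sea shrimp isolate) diluted in chloride solution to 10^5 cells/mL; compounds suspended in DMSO mixed with 1 mL bacterial suspension. Acute test: 10 min at 25 °C, then bioluminescence measured by bioluminometer as % of compound-free control. Tetracycline reference.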

Yamadazyma tenuis = assay: Antifungal activity against Candida tenuis assessed as zone of inhibition at 0.1 mg/mL after 48 to 72 hrs by stiff-plate agar-diffusion method; conditions: read-out: DIZ
Aspergillus niger [9] = assay: Antifungal activity against Aspergillus niger assessed as zone of inhibition of late spore formation at 0.5 mg/mL after 48 to 72 hrs by stiff-plate agar-diffusion method; conditions: read-out: DIZ
SF-295 [10] = assay: Cytotoxicity against human SF295 cells assessed as cell growth at 10^-5 M after 48 hrs by SRB assay; conditions: SF-295, 48 h, read-out: Activity; method in brief: as §2
Staphylococcus aureus [11] = assay: Antibacterial activity against Staphylococcus aureus assessed as zone of inhibition at 0.5 mg/mL after 24 hrs by stiff-plate agar-diffusion method; conditions: read-out: DIZ
T47D [12] = assay: Cytotoxicity against human T47D cells assessed as cell growth at 10^-5 M after 48 hrs by SRB assay; conditions: read-out: Activity; method in brief: as §2
OVCAR-4 = assay: Growth inhibition of human OVCAR4 cells after 48 hrs by SRB assay; conditions: OVCAR-4, 48 h; method in brief: as §3
EKVX = assay: Cytotoxicity against human EKVX cells assessed as cell growth at 10^-5 M after 48 hrs by SRB assay; conditions: read-out: Activity; method in brief: as §1
IGROV-1 = assay: Growth inhibition of human IGROV1 cells after 48 hrs by SRB assay; conditions: IGROV-1, 48 h; method in brief: as §3
SNB-75 = assay: Growth inhibition of human SNB75 cells after 48 hrs by SRB assay; conditions: SNB-75, 48 h; method in brief: as §4
NCI-H23 = assay: Cytotoxicity against human NCI-H23 cells assessed as cell growth at 10^-5 M after 48 hrs by SRB assay; conditions: NCI-H23, 48 h, read-out: Activity; method in brief: as §2
SN12C = assay: Cytotoxicity against human SN12C cells assessed as cell growth at 10^-5 M after 48 hrs by SRB assay; conditions: read-out: Activity; method in brief: as §2
ACHN = assay: Cytotoxicity against human ACHN cells assessed as cell growth at 10^-5 M after 48 hrs by SRB assay; conditions: read-out: Activity; method in brief: as §1
[13] = read-out: pLC50 (the source's name) (converted)

Compound: CCC1C2CCC(C2)C1NC(=O)CSc1nc2ccccc2c2nc(=O)c(-c3ccc(OC)cc3)nn12 (stereo not drawn)
- growth at 10 µM (Malme-3M): -29.2%
- growth at 10 µM (MDA-MB-435): 58.6%
- growth at 10 µM (MCF7): 48.2%
- zone of inhibition at 100 µg/mL (Staphylococcus aureus [1]): 0 mm
- growth at 10 µM (UO-31): -12.7%
- GI50 (CCRF-CEM): 2 µM
- CC50 (CCRF-CEM; [13]): > 50.1 µM
- TGI (CCRF-CEM; read-out: pTGI): > 50.1 µM
- GI50 (T47D [2]): 3.72 µM
- CC50 (T47D [2]; [13]): > 50.1 µM
- TGI (T47D [2]; read-out: pTGI): > 50.1 µM
- growth at 10 µM (NCI-H322M): 65.6%
- GI50 (CAKI-1 [3]): 3.72 µM
- CC50 (CAKI-1 [3]; [13]): > 50.1 µM
- TGI (CAKI-1 [3]; read-out: pTGI (converted)): 38.9 µM
- growth at 10 µM (NCI-H522): -49.9%
- GI50 [4]: 3.89 µM
- CC50 [4, 13]: > 50.1 µM
- TGI ([4]; read-out: pTGI (converted)): 20 µM
- zone of inhibition at 100 µg/mL (Aspergillus niger [5]): 0 mm
- GI50 (DU-145): 3.16 µM
- CC50 (DU-145; [13]): > 50.1 µM
- TGI (DU-145; read-out: pTGI (converted)): 37.2 µM
- growth at 10 µM (OVCAR-8): 53.1%
- growth at 10 µM (CAKI-1 [6]): 36.1%
- growth at 10 µM (LOX IMVI): 70.5%
- GI50 (SF-295 [7]): 3.47 µM
- CC50 (SF-295 [7]; [13]): > 50.1 µM
- TGI (SF-295 [7]; read-out: pTGI (converted)): 21.9 µM
- Activity [8]: 84%
- zone of inhibition at 100 µg/mL (Yamadazyma tenuis): 0 mm
- zone of inhibition at 500 µg/mL (Aspergillus niger [9]): 18 mm
- growth at 10 µM (SF-295 [10]): 69.9%
- zone of inhibition at 500 µg/mL (Staphylococcus aureus [11]): 0 mm
- growth at 10 µM (T47D [12]): -11.3%
- GI50 (OVCAR-4): 1.66 µM
- CC50 (OVCAR-4; [13]): 43.7 µM
- TGI (OVCAR-4; read-out: pTGI (converted)): 6.31 µM
- growth at 10 µM (EKVX): 25.6%
- GI50 (IGROV-1): 2.69 µM
- CC50 (IGROV-1; [13]): > 50.1 µM
- TGI (IGROV-1; read-out: pTGI (converted)): 36.3 µM
- GI50 (SNB-75): 3.09 µM
- CC50 (SNB-75; [13]): 30.9 µM
- TGI (SNB-75; read-out: pTGI (converted)): 11.5 µM
- growth at 10 µM (NCI-H23): 62.8%
- growth at 10 µM (SN12C): 57.8%
- growth at 10 µM (ACHN): -17.1%

— ChEMBL document CHEMBL1914438, “Synthesis and biological activity of novel N-cycloalkyl-(cycloalkylaryl)-2-[(3-R-2-oxo-2H-[1,2,4]triazino[2,3-c]quinazoline-6-yl)thio]acetamides” (2011)
